Data on 27 compounds can be found in ChEMBL document CHEMBL1781950, “Synthesis of 4-(aminoalkyl) substituted 1,3-dioxanes as potent NMDA and σ receptor antagonists” (Eur J Med Chem, 2011).

Each structure is given as a SMILES string. Activity calls are given as the source filed them. The rule behind the calls is not given here. Some results are limits rather than exact numbers.

Test [1] is described as follows: Displacement of [3H]-(+)-MK801 from NMDA receptor PCP binding site in pig cortex membrane after 90 mins by liquid scintillation counting. The test is classed as cell membranes, Sus scrofa. An outline of the steps: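 Pig brain cortex membranes (about 100 µg protein) incubated with 2 nM [3H]-(+)-MK-801 and at least 6 test concentrations in 5 mM Tris–acetate, 1 mM EDTA, pH 7.5, 90 min at 25 °C. Filtered on PEI-soaked GF/C filters. Non-specific binding with 10 µM (+)-MK-801. IC50 by nonlinear regression, triplicates; Ki mean ± SEM of three experiments.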

Test [2] in a line: Displacement of [3H]-ditolylguanidine from sigma 2 receptor PCP binding site in rat liver membrane. It counts as cell membranes. An outline of the steps:
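Non-specific binding with 10 µM unlabelled ditolylguanidine. Triplicates; IC50 from at least 6 concentrations by nonlinear regression; Ki mean ± SEM of three experiments.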
(In general: Loss of bound radioactivity is the signal in a displacement assay; it reports binding, not function.)

The target of test [3] is Sigma non-opioid intracellular receptor 1 (Cavia porcellus, UniProt Q60492). Kind of test: Displacement of [3H]-(+)-pentazocine from sigma 1 receptor PCP binding site in guinea pig brain by liquid scintillation counting.
Chain of Sigma non-opioid intracellular receptor 1 (Q60492 whole entry): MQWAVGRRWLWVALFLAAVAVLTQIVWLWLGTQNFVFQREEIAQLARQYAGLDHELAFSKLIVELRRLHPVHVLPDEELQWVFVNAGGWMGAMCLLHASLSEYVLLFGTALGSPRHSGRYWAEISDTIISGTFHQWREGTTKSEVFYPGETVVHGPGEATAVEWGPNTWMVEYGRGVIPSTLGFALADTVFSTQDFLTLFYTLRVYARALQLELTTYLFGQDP
Test [4] is described as follows: Selectivity ratio of Ki for rat sigma 2 receptor to Ki for guinea pig sigma 1 receptor.
Test [5] deals with Mus musculus. Kind of test: Analgesic activity against capsaicin-induced nocifensive behavior in mouse assessed as paw withdrawal latency to von Frey filament-induced pain at 32 mg/kg administered 30 mins before and measured 15 mins after capsaicin challenge. The test is classed as functional, organism-based. More on the design: dose 32 mg/kg. An outline of the steps:
(§1)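 Capsaicin injected into mid-plantar surface of right hind paw of mice; test ligand given 30 min before capsaicin. Mechanical withdrawal latency to a 1 g von Frey filament read 15 min after capsaicin; effect expressed as % analgesia.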

For test [6], the system named is Mus musculus. Kind of test: Analgesic activity against capsaicin-induced nocifensive behavior in mouse assessed as paw withdrawal latency to von Frey filament-induced pain at 1 mg/kg administered 30 mins before and measured 15 mins after capsaicin challenge. It counts as functional. A digest of the protocol:
as §1

For test [7], the system named is Mus musculus. Kind of test: Analgesic activity against capsaicin-induced nocifensive behavior in mouse assessed as paw withdrawal latency to von Frey filament-induced pain at 0.125 mg/kg administered 30 mins before and measured 15 mins after capsaicin challenge. It counts as functional. An outline of the steps:
as §1

The subject of test [8] is Mus musculus. Kind of test: Analgesic activity against capsaicin-induced nocifensive behavior in mouse assessed as paw withdrawal latency to von Frey filament-induced pain at 0.25 mg/kg administered 30 mins before and measured 15 mins after capsaicin challenge. The test is classed as functional. A digest of the protocol:
as §1

For test [9], the system named is Mus musculus. The experiment in a line: Analgesic activity against capsaicin-induced nocifensive behavior in mouse assessed as paw withdrawal latency to von Frey filament-induced pain at 0.5 mg/kg administered 30 mins before and measured 15 mins after capsaicin challenge. The test is classed as functional. An outline of the steps:
as §1

Test [10] in a line: Displacement of [3H]-(+)-MK801 from NMDA receptor PCP binding site. A digest of the protocol: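 Pig brain cortex membranes (about 100 µg protein) incubated with test compound (at least 6 concentrations), 2 nM [3H]-(+)-MK-801 in 5 mM Tris–acetate, 1 mM EDTA, pH 7.5, 90 min at 25 °C. Filtered through polyethylenimine-soaked GF/C filters, counted by scintillation. Nonspecific binding with 10 µM (+)-MK-801. IC50 from nonlinear regression, converted to Ki. Triplicates, three independent experiments.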

As a reminder, the Ki is the dissociation constant of the complex between target and ligand, obtained from inhibition or displacement. For the compound `NCC[C@@H]1CCOC(c2ccccc2)(c2ccccc2)O1`, the Ki in [1] is 2350 nM; in test [2], above 10000 nM; in test [3], above 10000 nM.
Take `CNCC[C@@H]1CCOC(c2ccccc2)(c2ccccc2)O1`: the inhibitory constant (Ki) in test [1] was 6870 nM; in test [2], above 10000 nM; in test [3], above 10000 nM.
Turning to `CN(C)CC[C@@H]1CCOC(c2ccccc2)(c2ccccc2)O1`, the Ki in [1] was above 10000 nM; in test [2] it was above 10000 nM; in test [3], 660 nM.
As for `c1ccc(CNCC[C@@H]2CCOC(c3ccccc3)(c3ccccc3)O2)cc1`, the inhibition constant Ki in test [1] is above 10000 nM; in test [2], 2750 nM; in test [3], 320 nM.
The matching figures for `NCC[C@@H]1CCOC2(O1)C1CC3CC(C1)CC2C3` (some centres undefined): above 10000 nM, above 10000 nM and 1250 nM.
The matching figures for `NCCC[C@@H]1CCOC(c2ccccc2)(c2ccccc2)O1`: above 10000 nM, above 10000 nM and 175 nM.
Consider `NCC[C@H]1COC(c2ccccc2)(c2ccccc2)O1`, for which the affinity in test [1], expressed as Ki, was 3260 nM.
Still for that read-out and setting: the same measure for `CC[C@]1(c2ccccc2)OC[C@H](CCN)O1`: 69 nM; for `NC[C@@H]1CCOC(c2ccccc2)(c2ccccc2)O1`: 717 nM.
On the same count and under the same terms, with `CC[C@]1(c2ccccc2)OCC[C@@H](CN)O1` the figure was 257 nM.
On to `NCC[C@@H]1CCO[C@H](c2ccccc2)O1` (racemic), for which the Ki in test [1] was above 10000 nM; in test [2], above 10000 nM; in test [3], 165 nM.
As for `CNCC[C@@H]1CCO[C@H](c2ccccc2)O1` (racemic), the values for the Ki in test [1], in [2] and in test [3] were above 10000 nM, above 10000 nM and 449 nM, respectively.
In the case of `CN(C)CC[C@@H]1CCO[C@H](c2ccccc2)O1` (racemic), the values for the Ki in test [1], in test [2] and in [3] were above 10000 nM, 1830 nM and 1650 nM, respectively.
On to `c1ccc(CNCC[C@@H]2CCO[C@H](c3ccccc3)O2)cc1` (racemic), for which, in test [4], the Ratio Ki was found to be 5. The Ki in [1] is above 10000 nM; in test [2] it was 92 nM; in test [3], 19 nM. Further, the result in [5] was Active. Moreover, the Activity was determined as 100% in test [6], 10% in test [7], 70% in test [8] and 100% in [9].
Turning to `CC[C@@]1(c2ccccc2)OCC[C@@H](CCN)O1` (relative stereo), the Ki in test [1] is 24 nM; in test [2], above 10000 nM; in [3], 955 nM.
For `CC[C@@]1(c2ccccc2)OCC[C@@H](CCNC)O1` (relative stereo), in that order: 154 nM, above 10000 nM and 856 nM.
In the case of `CC[C@@]1(c2ccccc2)OCC[C@@H](CCN(C)C)O1` (relative stereo), the Ki is 713 nM in [1], above 10000 nM in [2] and 511 nM in test [3].
For `CC[C@@]1(c2ccccc2)OCC[C@@H](CCNCc2ccccc2)O1` (relative stereo), in [4], the Ratio Ki came out at 33. Also, the inhibition constant (Ki) in [1] is above 10000 nM; in test [2], 903 nM; in test [3] it was 27 nM. The result in [5] was inactive.
As for `NCCC[C@@H]1CCO[C@H](c2ccccc2)O1` (relative stereo), the Ki in [1] was above 10000 nM; in [2], 581 nM; in test [3], 167 nM.
For `CNCCC[C@@H]1CCO[C@H](c2ccccc2)O1` (relative stereo), in that order: above 10000 nM, 6320 nM and 327 nM.
The matching figures for `CN(C)CCC[C@@H]1CCO[C@H](c2ccccc2)O1` (relative stereo): above 10000 nM, above 10000 nM and 1220 nM.
The matching figures for `c1ccc(CNCCC[C@@H]2CCO[C@H](c3ccccc3)O2)cc1` (relative stereo): above 10000 nM, 3890 nM and 164 nM.
Regarding `CC[C@@]1(c2ccccc2)OCC[C@@H](CCCN)O1` (relative stereo), the Ki was found to be 7670 nM in [1], 542 nM in [2] and 6450 nM in test [3].
The compound `c1ccc(C2(c3ccccc3)OC[C@H]([C@@H]3CCCCN3)O2)cc1` [DEXOXADROL] yielded a Ki in test [10] of 23 nM.
`Cc1ccccc1NC(=N)Nc1ccccc1C` [DITOLYLGUANIDINE] showed a Ki in test [2] of 64 nM. This counts as double-digit nanomolar.
Turning to `CC[C@]1(c2ccccc2)OC[C@H]([C@@H]2CCCCN2)O1` [ETOXADROL], the Ki in test [10] worked out at 20 nM; in test [1], 22 nM.
In turn, `c1ccc(C2(N3CCCCC3)CCCCC2)cc1` [PHENCYCLIDINE] yielded a Ki in test [1] of 28 nM.
